Assay results from ChEMBL document CHEMBL1144401, “Combination of molecular modeling, site-directed mutagenesis, and SAR studies to delineate the binding site of pyridopyrimidine antagonists on the human CCK1 receptor” (J Med Chem, 2005).

What was measured:
[1] = biological target: Cholecystokinin receptor type A (Homo sapiens, UniProt P32238, I329A); assay: Inhibition of CCK-induced inositol phosphate in Cos-7 cells expressing mutant CCK1R (I329A); format: functional, cell-based
How it was run: (§1)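 Mutant human CCK1R cDNAs were made by site-directed mutagenesis in pRFENeo and sequence-verified. COS-7 cells were transfected by DEAE-dextran. Cells were [3H]inositol-labelled overnight, then LiCl-preincubated and incubated 60 min at 37 °C in pH 7.45 PI buffer with CCK and varying antagonist. Dowex-separated inositol phosphates were counted. IC50 given as mean ± SEM; Fmut = IC50(mutant)/IC50(wild type).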

[2] = biological target: Cholecystokinin receptor type A (Homo sapiens, UniProt P32238, I329F); assay: Inhibition of CCK-Induced inositol phosphate in Cos-7 cells expressing mutant CCK1R (I329F); format: functional, cell-based; how it was run: as §1
Chain of Cholecystokinin receptor type A (Homo sapiens, UniProt P32238, I329F) (P32238 whole entry I329F): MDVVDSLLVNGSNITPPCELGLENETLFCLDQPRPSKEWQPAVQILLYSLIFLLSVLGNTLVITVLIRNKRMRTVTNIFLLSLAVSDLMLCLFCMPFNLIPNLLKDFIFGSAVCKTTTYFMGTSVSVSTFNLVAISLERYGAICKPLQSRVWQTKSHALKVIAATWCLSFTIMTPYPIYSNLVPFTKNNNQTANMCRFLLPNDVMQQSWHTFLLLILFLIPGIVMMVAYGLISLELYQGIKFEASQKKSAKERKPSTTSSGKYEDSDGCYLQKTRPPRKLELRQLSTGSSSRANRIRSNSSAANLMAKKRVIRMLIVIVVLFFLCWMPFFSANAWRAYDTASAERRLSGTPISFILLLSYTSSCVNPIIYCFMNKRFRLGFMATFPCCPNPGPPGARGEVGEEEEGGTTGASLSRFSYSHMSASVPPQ

[3] = biological target: Cholecystokinin receptor type A (Homo sapiens, UniProt P32238, I352A); assay: Inhibition of CCK-Induced inositol phosphate in Cos-7 cells expressing mutant CCK1R (I352A); format: functional, cell-based; how it was run: as §1
Chain of Cholecystokinin receptor type A (Homo sapiens, UniProt P32238, I352A) (P32238 whole entry I352A): as the sequence (P32238 whole entry I329F) above, with F329I, I352A counted along it

[4] = biological target: Cholecystokinin receptor type A (Homo sapiens, UniProt P32238, M195L); assay: Inhibition of CCK-Induced inositol phosphate in Cos-7 cells expressing mutant CCK1R (M195L); format: functional, cell-based; how it was run: as §1
Chain of Cholecystokinin receptor type A (Homo sapiens, UniProt P32238, M195L) (P32238 whole entry M195L): as the sequence (P32238 whole entry I329F) above, with M195L, F329I counted along it

[5] = biological target: Cholecystokinin receptor type A (Homo sapiens, UniProt P32238, R197M); assay: Inhibition of CCK-Induced inositol phosphate in Cos-7 cells expressing mutant CCK1R (R197M); format: functional, cell-based; how it was run: as §1
Chain of Cholecystokinin receptor type A (Homo sapiens, UniProt P32238, R197M) (P32238 whole entry R197M): as the sequence (P32238 whole entry I329F) above, with R197M, F329I counted along it

[6] = biological target: Cholecystokinin receptor type A (Homo sapiens, UniProt P32238, R336M); assay: Inhibition of CCK-Induced inositol phosphate in Cos-7 cells expressing mutant CCK1R (R336M); format: functional, cell-based; how it was run: as §1
Chain of Cholecystokinin receptor type A (Homo sapiens, UniProt P32238, R336M) (P32238 whole entry R336M): as the sequence (P32238 whole entry I329F) above, with F329I, R336M counted along it

[7] = biological target: Cholecystokinin receptor type A (Homo sapiens, UniProt P32238, S342A); assay: Inhibition of CCK-Induced inositol phosphate in Cos-7 cells expressing mutant CCK1R (S342A); format: functional, cell-based; how it was run: as §1
Chain of Cholecystokinin receptor type A (Homo sapiens, UniProt P32238, S342A) (P32238 whole entry S342A): as the sequence (P32238 whole entry I329F) above, with F329I, S342A counted along it

[8] = biological target: Cholecystokinin receptor type A (Homo sapiens, UniProt P32238, S348A); assay: Inhibition of CCK-Induced inositol phosphate in Cos-7 cells expressing mutant CCK1R (S348A); format: functional, cell-based; how it was run: as §1
Chain of Cholecystokinin receptor type A (Homo sapiens, UniProt P32238, S348A) (P32238 whole entry S348A): as the sequence (P32238 whole entry I329F) above, with F329I, S348A counted along it

[9] = biological target: Cholecystokinin receptor type A (Homo sapiens, UniProt P32238, T117A); assay: Inhibition of CCK-Induced inositol phosphate in Cos-7 cells expressing mutant CCK1R (T117A); format: functional, cell-based; how it was run: as §1
Chain of Cholecystokinin receptor type A (Homo sapiens, UniProt P32238, T117A) (P32238 whole entry T117A): as the sequence (P32238 whole entry I329F) above, with T117A, F329I counted along it

[10] = biological target: T1, Cholecystokinin receptor type A (Homo sapiens, UniProt P32238); assay: Inhibition of CCK-Induced inositol phosphate production in Cos-7 cells expressing human CCK1R; format: functional, cell-based
T1 sequence (P32238 whole entry): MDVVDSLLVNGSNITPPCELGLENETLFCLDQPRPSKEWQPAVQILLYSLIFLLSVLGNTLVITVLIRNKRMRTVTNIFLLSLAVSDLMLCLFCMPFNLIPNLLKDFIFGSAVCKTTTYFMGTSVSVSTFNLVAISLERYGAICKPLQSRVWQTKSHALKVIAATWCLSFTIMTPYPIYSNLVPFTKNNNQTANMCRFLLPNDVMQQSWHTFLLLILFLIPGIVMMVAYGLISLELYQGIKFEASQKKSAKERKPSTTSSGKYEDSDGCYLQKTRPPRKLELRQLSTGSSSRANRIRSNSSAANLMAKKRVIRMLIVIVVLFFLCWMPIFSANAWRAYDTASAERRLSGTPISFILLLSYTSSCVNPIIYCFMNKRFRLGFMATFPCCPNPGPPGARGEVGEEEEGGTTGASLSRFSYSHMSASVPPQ

[11] = biological target: T2, Cholecystokinin receptor type A (Rattus norvegicus, UniProt P30551); assay: Inhibition of 71 pM [125I]BH-(Thr,Nle)CCK-9 binding to rat cholecystokinin 1 receptor
T2 sequence (P30551 whole entry): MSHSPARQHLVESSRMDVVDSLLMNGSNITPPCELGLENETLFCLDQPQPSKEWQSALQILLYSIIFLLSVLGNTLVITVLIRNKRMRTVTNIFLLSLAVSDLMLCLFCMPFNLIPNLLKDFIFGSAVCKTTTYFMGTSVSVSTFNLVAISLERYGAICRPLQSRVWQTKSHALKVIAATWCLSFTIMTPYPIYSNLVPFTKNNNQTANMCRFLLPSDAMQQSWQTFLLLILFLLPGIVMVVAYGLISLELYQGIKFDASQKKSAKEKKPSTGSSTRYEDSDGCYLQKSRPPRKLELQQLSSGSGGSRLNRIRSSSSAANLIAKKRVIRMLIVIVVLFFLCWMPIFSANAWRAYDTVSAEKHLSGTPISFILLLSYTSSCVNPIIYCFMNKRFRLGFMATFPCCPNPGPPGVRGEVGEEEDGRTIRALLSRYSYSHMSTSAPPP

[12] = biological target: T1, Cholecystokinin receptor type A; assay: Inhibition of CCK binding to Cos-7 cells expressing human cholecystokinin 1 receptor; format: cell-based
How it was run: (§2)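 COS-7 cells were grown in DMEM with 5% FCS and transiently transfected by DEAE-dextran with 2 µg/plate of human CCK1R or CCK2R cDNA (from pancreas or gallbladder). About 24 h after replating, cells were incubated 60 min at 37 °C in DMEM with 0.1% BSA and 71 pM [125I]BH-(Thr,Nle)CCK-9 plus competitor. Nonspecific binding used 1 µM. IC50 given as mean ± SEM, 3–6 experiments.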

[13] = biological target: T3, Gastrin/cholecystokinin type B receptor (Homo sapiens, UniProt P32239); assay: Inhibition of CCK binding to Cos-7 cells expressing human cholecystokinin 2 receptor; format: cell-based; how it was run: as §2
T3 sequence (P32239 whole entry): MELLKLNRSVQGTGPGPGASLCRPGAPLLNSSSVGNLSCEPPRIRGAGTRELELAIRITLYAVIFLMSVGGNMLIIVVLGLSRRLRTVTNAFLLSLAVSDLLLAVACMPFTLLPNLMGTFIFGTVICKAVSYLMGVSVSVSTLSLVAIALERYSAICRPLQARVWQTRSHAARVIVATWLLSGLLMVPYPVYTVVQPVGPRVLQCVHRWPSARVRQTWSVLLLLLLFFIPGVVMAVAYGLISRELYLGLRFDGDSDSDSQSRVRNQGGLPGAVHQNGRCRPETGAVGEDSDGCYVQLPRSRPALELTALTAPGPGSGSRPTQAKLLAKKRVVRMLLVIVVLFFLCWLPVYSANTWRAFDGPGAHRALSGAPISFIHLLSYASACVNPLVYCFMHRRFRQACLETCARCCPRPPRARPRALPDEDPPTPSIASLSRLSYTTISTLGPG

[14] = biological target: Cholecystokinin receptor type A (Homo sapiens, UniProt P32238, F107A); assay: Inhibition of CCK-induced inositol phosphate in Cos-7 cells expressing mutant CCK1R (F107A); format: functional, cell-based; how it was run: as §1
Chain of Cholecystokinin receptor type A (Homo sapiens, UniProt P32238, F107A) (P32238 whole entry F107A): as the sequence (P32238 whole entry I329F) above, with F107A, F329I counted along it

[15] = test system: Cholecystokinin receptor type A (Homo sapiens), P32238 [UNDEFINED MUTATION]
[16] = test system: Cholecystokinin receptor type A (Homo sapiens), P32238 [UNDEFINED MUTATION]; remark: listed apart in the source
[17] = test system: Cholecystokinin receptor type A (Homo sapiens), P32238 [UNDEFINED MUTATION]; remark: listed apart in the source
[18] = test system: Cholecystokinin receptor type A (Homo sapiens), P32238 [UNDEFINED MUTATION]; remark: listed apart in the source
[19] = test system: Cholecystokinin receptor type A (Homo sapiens), P32238 [UNDEFINED MUTATION]; remark: listed apart in the source
[20] = test system: Cholecystokinin receptor type A (Homo sapiens), P32238 [UNDEFINED MUTATION]; remark: listed apart in the source
[21] = test system: Cholecystokinin receptor type A (Homo sapiens), P32238 [UNDEFINED MUTATION]; remark: listed apart in the source
[22] = test system: Cholecystokinin receptor type A (Homo sapiens), P32238 [UNDEFINED MUTATION]; remark: listed apart in the source
[23] = test system: Cholecystokinin receptor type A (Homo sapiens), P32238 [UNDEFINED MUTATION]; remark: listed apart in the source
[24] = test system: Cholecystokinin receptor type A (Homo sapiens), P32238 [UNDEFINED MUTATION]; remark: listed apart in the source
[25] = biological target: T4, Gastrin/cholecystokinin type B receptor (Rattus norvegicus, UniProt P30553); assay: Inhibition of 71 pM [125I]BH-(Thr,Nle)CCK-9 binding to rat cholecystokinin 2 receptor
T4 sequence (P30553 whole entry): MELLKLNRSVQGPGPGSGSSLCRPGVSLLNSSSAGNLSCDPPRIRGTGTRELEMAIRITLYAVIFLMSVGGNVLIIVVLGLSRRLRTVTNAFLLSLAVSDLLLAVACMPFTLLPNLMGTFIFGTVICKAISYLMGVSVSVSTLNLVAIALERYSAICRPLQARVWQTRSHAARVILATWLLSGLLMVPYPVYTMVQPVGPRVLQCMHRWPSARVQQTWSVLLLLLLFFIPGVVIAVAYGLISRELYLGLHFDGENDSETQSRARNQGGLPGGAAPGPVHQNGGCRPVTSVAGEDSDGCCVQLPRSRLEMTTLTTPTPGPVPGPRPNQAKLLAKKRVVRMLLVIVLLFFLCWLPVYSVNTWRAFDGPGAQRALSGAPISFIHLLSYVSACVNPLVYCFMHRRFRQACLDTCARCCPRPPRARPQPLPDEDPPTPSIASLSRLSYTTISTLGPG

Chain of Cholecystokinin receptor type A (Homo sapiens, UniProt P32238, I329A) (P32238 whole entry I329A): as the sequence (P32238 whole entry I329F) above, with F329A counted along it

| SMILES | IC50 [1] | IC50 [2] | IC50 [3] | IC50 [4] | IC50 [5] | IC50 [6] | IC50 [7] | IC50 [8] | IC50 [9] | IC50 [10] | IC50 [12] | IC50 [13] | IC50 [14] | Fmut [15] | Fmut [16] | Fmut [17] | Fmut [18] | Fmut [19] | Fmut [20] | Fmut [21] | other results |
| --- | --- | --- | --- | --- | --- | --- | --- | --- | --- | --- | --- | --- | --- | --- | --- | --- | --- | --- | --- | --- | --- |
| CC(C)(C)OC(=O)N[C@@H](Cc1c[nH]c2ccccc12)C(=O)N[C@H]1CCCN2C(=O)N(Cc3ccccc3)C(=O)C[C@@H]12 | – | – | – | – | – | – | – | – | – | 20900 nM | 6850 nM | 6020 nM | – | – | – | – | – | – | – | – | – |
| CC(C)(C)OC(=O)N[C@@H](Cc1c[nH]c2ccccc12)C(=O)N[C@@H]1CCCN2C(=O)N(Cc3ccccc3)C(=O)C[C@@H]12 [IQM-95333] | – | – | – | – | – | – | – | – | – | – | – | – | – | – | – | – | – | – | – | – | IC50 [25]: > 10000 nM |
| CC(C)(C)OC(=O)N[C@@H](Cc1c[nH]c2ccccc12)C(=O)N[C@@H]1CCCN2C(=O)N(c3ccccc3)C(=O)C[C@@H]12 | 1110 nM | 514 nM | 2290 nM | 35.2 nM | 23 nM | 4860 nM | 33.2 nM | 36.6 nM | 71.6 nM | 35.8 nM | 5.2 nM | > 10000 nM | 23.3 nM | 0.7 | 30.8 | 14.3 | 65.5 | 0.4 | 0.7 | 125 | Fmut [22]: 0.8; Fmut [23]: 1.2; Fmut [24]: 1.9 |

More lines, in order of falling IC50 [10], values ahead:

| IC50 [1] | IC50 [2] | IC50 [3] | IC50 [4] | IC50 [5] | IC50 [6] | IC50 [7] | IC50 [8] | IC50 [9] | IC50 [10] | IC50 [12] | IC50 [13] | IC50 [14] | Fmut [15] | Fmut [16] | Fmut [17] | Fmut [18] | Fmut [19] | Fmut [20] | Fmut [21] | SMILES | other results |
| --- | --- | --- | --- | --- | --- | --- | --- | --- | --- | --- | --- | --- | --- | --- | --- | --- | --- | --- | --- | --- | --- |
| 9.3 nM | 801 nM | 227 nM | 5.2 nM | 8.9 nM | 582 nM | 7.9 nM | 3.6 nM | 24.9 nM | 8.8 nM | 2.1 nM | > 10000 nM | 26.8 nM | 3 | 1 | 90.8 | 21.2 | 0.2 | 0.9 | 40.1 | CC(C)(C)OC(=O)N[C@@H](Cc1c[nH]c2ccccc12)C(=O)N[C@@H]1CCCN2C(=O)N(c3cccc4ccccc34)C(=O)C[C@@H]12 | IC50 [11]: 0.59 nM; Fmut [22]: 0.7; Fmut [23]: 0.5; Fmut [24]: 2 |
| 129 nM | 183 nM | 831 nM | 5.8 nM | 11.8 nM | 2060 nM | 27.5 nM | 5.7 nM | 28.4 nM | 7.3 nM | 3.8 nM | > 10000 nM | 31.5 nM | 4.6 | 6.6 | 24.9 | 61.6 | 0.3 | 0.4 | 138 | CC(C)(C)OC(=O)N[C@@H](Cc1c[nH]c2ccccc12)C(=O)N[C@@H]1CCCN2C(S)N(Cc3ccccc3)C(=O)C[C@@H]12 (some centres undefined) | Fmut [22]: 0.8; Fmut [23]: 0.2; Fmut [24]: 1.6 |
